System: M2 anti-FLAG antibody
Experiment: Prot-MaP on-chip limit of detection
Assay type: binding, mouse
Details: for fluorescence signal relative to WT: quantified fluorescence medians across M2 concentrations, Fig. 2B
In short: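 Run at 25°C: M2 at 1, 3.2, 10, 32, 100nM (45 min each), each followed by wash and 35nM Alexa555 anti-mouse secondary (37 min). Zero-primary secondary gives baseline. Per-variant cluster medians used; threshold 3σ above negative-set mean; LoD by inter/extrapolation.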

fluorescence signal relative to WT | fold lower LoD than WT (LoD of WT FLAG (DYKDDDDK) relative to variant) | Sequence
much higher signal than WT |  | DYKDDDDKGDYKDHD [2xFLAG, reference compound]
much higher signal than WT | 7.9 fold | DYKDEDLL [superFLAG]

— paper PMC7001660 (Molecular cell, 2019)
